Format in all cases: functional, cell-based
One experiment relates to MC-38. Briefly: In vitro antiproliferative activity against colon 38 murine adenocarcinoma. The settings on record: Mus musculus. The essentials:
(§1)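 RPMI1640 with 10% FBS; seeded at 2.5×10³ cells/well for KB and colon 38, 1.25×10³ cells/well for P388; preincubated 24 h at 37 °C, 5% CO2. DMSO stocks were diluted 3-fold serially in medium, with 200 μg/mL the top dilution. Exposure was continuous for 3 days, then MTT for 1–2 h. Formazan was read in DMSO at 540/660 nm, and IC50 was taken by least squares.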

Another experiment has as its system P388. In words: Antiproliferative activity against P388 murine leukemia in vitro. The settings on record: Mus musculus. The essentials:
as §1

In the next experiment the test system is KB. Briefly: Antiproliferative activity against KB human nasopharynx carcinoma in vitro. The essentials: as §1

In brackets after ≈: the same amount, converted by molar mass.

For `N#Cc1ccccc1S(=O)(=O)Nc1cccc2c(C#N)c[nH]c12`, the results for the IC50 with MC-38, with P388 and in the experiment on KB were 2.8 µg/mL (≈ 8.69 µM), 14 µg/mL (≈ 43.4 µM) and 61 µg/mL (≈ 189 µM), respectively.
The like results for `CS(=O)(=O)Nc1cccc(S(=O)(=O)Nc2cccc3c(Cl)c[nH]c23)c1` were, in that order, 1.5 µg/mL (≈ 3.75 µM), 4.8 µg/mL (≈ 12 µM) and 26 µg/mL (≈ 65 µM).
`COc1ccc(S(=O)(=O)Nc2cccc3c(C#N)c[nH]c23)cc1`: the IC50 is 0.17 µg/mL (≈ 0.519 µM) in the experiment on MC-38, 0.17 µg/mL (≈ 0.519 µM) in the experiment with P388 and 1.4 µg/mL (≈ 4.28 µM) in the experiment on KB.
For the molecule `CS(=O)(=O)Nc1ccccc1S(=O)(=O)Nc1cccc2c(Cl)c[nH]c12`, the IC50 in the experiment on MC-38 came out at 45 µg/mL (≈ 113 µM); with P388 it was 18 µg/mL (≈ 45 µM); with KB it was 18 µg/mL (≈ 45 µM).
In the case of `N#Cc1cccc(S(=O)(=O)Nc2cccc3c(C#N)c[nH]c23)c1`, the results for the IC50 in the experiment with MC-38, in the experiment with P388 and with KB were 0.09 µg/mL (≈ 0.279 µM), 0.2 µg/mL (≈ 0.62 µM) and 8.2 µg/mL (≈ 25.4 µM), respectively.
The corresponding values for `O=C(O)c1ccc(S(=O)(=O)Nc2cccc3c(Cl)c[nH]c23)cc1` are more than 100 µg/mL, more than 100 µg/mL and more than 100 µg/mL.
The like results for `NC(=O)c1ccc(S(=O)(=O)Nc2cccc3c(Cl)c[nH]c23)cc1` were, in that order, 0.19 µg/mL (≈ 0.543 µM), 0.87 µg/mL (≈ 2.49 µM) and 21 µg/mL (≈ 60 µM).
On to `CS(=O)(=O)Nc1ccc(S(=O)(=O)Nc2cccc3c(C#N)c[nH]c23)cc1`, for which the IC50 in the experiment on MC-38 came out at 1.2 µg/mL (≈ 3.07 µM); in the experiment with P388 it was 3.5 µg/mL (≈ 8.96 µM); in the experiment with KB it was 15 µg/mL (≈ 38.4 µM).
Take `CS(=O)(=O)Nc1ccc(S(=O)(=O)Nc2cccc3c(Cl)c[nH]c23)cc1`: the IC50 stood at 0.26 µg/mL (≈ 0.65 µM) with MC-38, 1.6 µg/mL (≈ 4 µM) with P388 and 12 µg/mL (≈ 30 µM) with KB.
As to `NS(=O)(=O)Cc1ccc(S(=O)(=O)Nc2cccc3c(Cl)c[nH]c23)cc1`, the IC50 with MC-38 was 0.12 µg/mL (≈ 0.3 µM); in the experiment with P388, 0.15 µg/mL (≈ 0.375 µM); in the experiment with KB, 13 µg/mL (≈ 32.5 µM).
On to `Cc1ccc(S(=O)(=O)Nc2cccc3cc[nH]c23)cc1`, for which the IC50 came out at 2.4 µg/mL (≈ 8.38 µM) in the experiment with MC-38, 4.3 µg/mL (≈ 15 µM) with P388 and 2.2 µg/mL (≈ 7.68 µM) in the experiment on KB.
The corresponding values for `COc1ccc(S(=O)(=O)Nc2cccc3c(Cl)c[nH]c23)cc1` are 0.2 µg/mL (≈ 0.594 µM), 0.76 µg/mL (≈ 2.26 µM) and 0.55 µg/mL (≈ 1.63 µM).
The corresponding values for `Nc1ccc(S(=O)(=O)Nc2cccc3cc[nH]c23)cc1` are 6.1 µg/mL (≈ 21.2 µM), 14 µg/mL (≈ 48.7 µM) and 36 µg/mL (≈ 125 µM).
The like results for `Nc1ccc(S(=O)(=O)Nc2cccc3c(Cl)c[nH]c23)cc1` were, in that order, 0.23 µg/mL (≈ 0.715 µM), 0.81 µg/mL (≈ 2.52 µM) and 10 µg/mL (≈ 31.1 µM).
As for `N#Cc1ccc(S(=O)(=O)Nc2cccc3c(Cl)c[nH]c23)cc1`, the IC50 in the experiment on MC-38 was determined as 0.13 µg/mL (≈ 0.392 µM); with P388, 1.4 µg/mL (≈ 4.22 µM); in the experiment on KB, 11 µg/mL (≈ 33.2 µM).
`COc1ccc(S(=O)(=O)Nc2cccc3cc[nH]c23)cc1`: the results for the IC50 in the experiment with MC-38, in the experiment with P388 and in the experiment on KB were 1.5 µg/mL (≈ 4.96 µM), 1.1 µg/mL (≈ 3.64 µM) and 0.67 µg/mL (≈ 2.22 µM), respectively.
Consider `O=S(=O)(Nc1cccc2cc[nH]c12)c1ccc(Cl)cc1`, for which the 50% inhibitory concentration (IC50) was 7 µg/mL (≈ 22.8 µM) in the experiment on MC-38, 6 µg/mL (≈ 19.6 µM) in the experiment on P388 and 6 µg/mL (≈ 19.6 µM) in the experiment with KB.
With `CNS(=O)(=O)c1ccc(S(=O)(=O)Nc2cccc3c(Cl)c[nH]c23)cc1`, the IC50 came to 0.24 µg/mL (≈ 0.6 µM) in the experiment on MC-38, 0.9 µg/mL (≈ 2.25 µM) in the experiment on P388 and 15 µg/mL (≈ 37.5 µM) in the experiment on KB.
The like results for `N#Cc1ccc(S(=O)(=O)Nc2cccc3cc[nH]c23)cc1` were, in that order, 1.8 µg/mL (≈ 6.05 µM), 4.2 µg/mL (≈ 14.1 µM) and 8.5 µg/mL (≈ 28.6 µM).
With `N#Cc1c[nH]c2c(NS(=O)(=O)c3ccc(C(N)=O)cc3)cccc12`, the IC50 in the experiment on MC-38 was determined as 0.68 µg/mL (≈ 2 µM); in the experiment with P388 it was 2.5 µg/mL (≈ 7.35 µM); with KB, 15 µg/mL (≈ 44.1 µM).
In the case of `N#Cc1ccc(S(=O)(=O)Nc2cccc3c(C#N)c[nH]c23)cc1`, the results for the IC50 in the experiment with MC-38, in the experiment with P388 and in the experiment on KB were 0.12 µg/mL (≈ 0.372 µM), 0.53 µg/mL (≈ 1.64 µM) and 33 µg/mL (≈ 102 µM), respectively.
For `N#Cc1c[nH]c2c(NS(=O)(=O)c3ccc(C(=O)O)cc3)cccc12`, the IC50 in the experiment with MC-38, in the experiment with P388 and with KB was more than 100 µg/mL in each case.
As to `N#Cc1c[nH]c2c(NS(=O)(=O)c3ccc(N)cc3)cccc12`, the IC50 was 0.28 µg/mL (≈ 0.896 µM) with MC-38, 0.72 µg/mL (≈ 2.31 µM) in the experiment with P388 and 4.4 µg/mL (≈ 14.1 µM) in the experiment with KB.
In the experiment on P388, `COc1ccc(S(=O)(=O)Nc2cccnc2Nc2ccc(O)cc2)cc1` [ABT-751] registered an IC50 of 0.32 µg/mL (≈ 0.862 µM).
Turning to `NS(=O)(=O)c1ccc(S(=O)(=O)Nc2cccc3c(Cl)c[nH]c23)cc1` [INDISULAM], the values for the IC50 in the experiment with MC-38, in the experiment with P388 and in the experiment on KB were 0.1 µg/mL (≈ 0.259 µM), 0.45 µg/mL (≈ 1.17 µM) and 4.4 µg/mL (≈ 11.4 µM), respectively.

(Values after ChEMBL document CHEMBL1132278, “Discovery of novel antitumor sulfonamides targeting G1 phase of the cell cycle” (J Med Chem, 1999).)
